Assay results published in ChEMBL document CHEMBL4346709, “Design and Optimization Leading to an Orally Active TTK Protein Kinase Inhibitor with Robust Single Agent Efficacy” (J Med Chem, 2019).

Legend:
[1] = molecular target: Dual specificity protein kinase CLK2 (Homo sapiens, UniProt P49760); experiment: Inhibition of recombinant human GST-tagged CLK2 catalytic domain (137 to 498 residues) expressed in baculovirus expression system at 3 uM by Z'-LYTE assay relative to control
How it was run: (§1)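 Kinase selectivity panel: single-point assessment at 3 µM, n=1.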

[2] = Oral bioavailability in CB17 SCID mouse at 30 mg/kg; format: ADME, organism-based; conditions: in vivo
[3] = molecular target: T1, Dual specificity protein kinase TTK (Homo sapiens, UniProt P33981); experiment: Inhibition of TTK in human CAL51 cells assessed as decrease in phosphorylated TTK T686 levels after 1 hr by Western blot analysis; format: cell-based
T1 sequence (P33981 whole entry): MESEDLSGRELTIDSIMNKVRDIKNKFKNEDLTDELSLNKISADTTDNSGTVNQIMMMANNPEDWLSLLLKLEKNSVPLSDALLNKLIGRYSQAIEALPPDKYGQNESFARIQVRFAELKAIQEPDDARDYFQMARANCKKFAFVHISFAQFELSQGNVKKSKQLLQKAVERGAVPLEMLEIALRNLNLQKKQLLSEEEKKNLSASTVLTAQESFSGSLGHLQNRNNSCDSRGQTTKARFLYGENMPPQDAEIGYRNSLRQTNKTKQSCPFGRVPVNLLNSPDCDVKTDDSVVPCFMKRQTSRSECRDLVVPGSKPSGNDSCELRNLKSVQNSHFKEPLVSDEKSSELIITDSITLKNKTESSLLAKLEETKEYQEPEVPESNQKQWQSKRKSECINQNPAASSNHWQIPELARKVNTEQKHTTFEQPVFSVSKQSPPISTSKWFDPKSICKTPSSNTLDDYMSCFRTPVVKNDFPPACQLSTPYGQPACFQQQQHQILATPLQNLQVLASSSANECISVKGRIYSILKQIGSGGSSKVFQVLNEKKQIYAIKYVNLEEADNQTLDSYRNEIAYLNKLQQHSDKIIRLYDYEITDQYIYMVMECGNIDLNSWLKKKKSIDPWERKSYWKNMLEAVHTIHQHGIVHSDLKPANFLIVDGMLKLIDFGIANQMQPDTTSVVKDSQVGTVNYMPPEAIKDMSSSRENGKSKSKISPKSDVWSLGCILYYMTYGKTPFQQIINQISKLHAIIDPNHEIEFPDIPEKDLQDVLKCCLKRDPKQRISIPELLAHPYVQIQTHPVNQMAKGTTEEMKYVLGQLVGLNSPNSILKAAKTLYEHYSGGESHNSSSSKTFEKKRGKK

[4] = molecular target: Mitogen-activated protein kinase 10 (Homo sapiens, UniProt P53779); experiment: Inhibition of recombinant human full length N-terminal GST-tagged JNK3 expressed in baculovirus expression system at 3 uM by Z'-LYTE assay relative to control; how it was run: as §1
Sequence of Mitogen-activated protein kinase 10 (P53779 whole entry, the tested form may be a part): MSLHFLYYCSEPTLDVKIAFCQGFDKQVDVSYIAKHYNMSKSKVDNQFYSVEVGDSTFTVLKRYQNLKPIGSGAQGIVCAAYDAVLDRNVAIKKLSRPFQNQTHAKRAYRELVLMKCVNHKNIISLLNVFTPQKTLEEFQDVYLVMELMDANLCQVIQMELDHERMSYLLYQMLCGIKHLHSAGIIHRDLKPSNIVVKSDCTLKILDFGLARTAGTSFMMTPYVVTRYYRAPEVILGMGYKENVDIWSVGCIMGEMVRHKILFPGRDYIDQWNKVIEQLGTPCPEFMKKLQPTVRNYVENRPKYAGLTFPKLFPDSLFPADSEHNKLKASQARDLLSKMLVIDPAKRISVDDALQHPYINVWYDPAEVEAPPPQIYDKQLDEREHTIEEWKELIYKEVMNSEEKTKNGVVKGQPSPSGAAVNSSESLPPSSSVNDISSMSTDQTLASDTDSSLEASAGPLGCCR

[5] = molecular target: Leucine-rich repeat serine/threonine-protein kinase 2 (Homo sapiens, UniProt Q5S007, G2019S); experiment: Inhibition of recombinant human GST-tagged LRRK2 G2019S mutant catalytic domain (970 to 2527 residues) expressed in baculovirus expression system using LRRKtide as substrate measured after 1 hr by Alexa-fluor-647 ADP tracer-based ADAPTA assay
Sequence of Leucine-rich repeat serine/threonine-protein kinase 2 (Q5S007 whole entry G2019S, the tested form may be a part): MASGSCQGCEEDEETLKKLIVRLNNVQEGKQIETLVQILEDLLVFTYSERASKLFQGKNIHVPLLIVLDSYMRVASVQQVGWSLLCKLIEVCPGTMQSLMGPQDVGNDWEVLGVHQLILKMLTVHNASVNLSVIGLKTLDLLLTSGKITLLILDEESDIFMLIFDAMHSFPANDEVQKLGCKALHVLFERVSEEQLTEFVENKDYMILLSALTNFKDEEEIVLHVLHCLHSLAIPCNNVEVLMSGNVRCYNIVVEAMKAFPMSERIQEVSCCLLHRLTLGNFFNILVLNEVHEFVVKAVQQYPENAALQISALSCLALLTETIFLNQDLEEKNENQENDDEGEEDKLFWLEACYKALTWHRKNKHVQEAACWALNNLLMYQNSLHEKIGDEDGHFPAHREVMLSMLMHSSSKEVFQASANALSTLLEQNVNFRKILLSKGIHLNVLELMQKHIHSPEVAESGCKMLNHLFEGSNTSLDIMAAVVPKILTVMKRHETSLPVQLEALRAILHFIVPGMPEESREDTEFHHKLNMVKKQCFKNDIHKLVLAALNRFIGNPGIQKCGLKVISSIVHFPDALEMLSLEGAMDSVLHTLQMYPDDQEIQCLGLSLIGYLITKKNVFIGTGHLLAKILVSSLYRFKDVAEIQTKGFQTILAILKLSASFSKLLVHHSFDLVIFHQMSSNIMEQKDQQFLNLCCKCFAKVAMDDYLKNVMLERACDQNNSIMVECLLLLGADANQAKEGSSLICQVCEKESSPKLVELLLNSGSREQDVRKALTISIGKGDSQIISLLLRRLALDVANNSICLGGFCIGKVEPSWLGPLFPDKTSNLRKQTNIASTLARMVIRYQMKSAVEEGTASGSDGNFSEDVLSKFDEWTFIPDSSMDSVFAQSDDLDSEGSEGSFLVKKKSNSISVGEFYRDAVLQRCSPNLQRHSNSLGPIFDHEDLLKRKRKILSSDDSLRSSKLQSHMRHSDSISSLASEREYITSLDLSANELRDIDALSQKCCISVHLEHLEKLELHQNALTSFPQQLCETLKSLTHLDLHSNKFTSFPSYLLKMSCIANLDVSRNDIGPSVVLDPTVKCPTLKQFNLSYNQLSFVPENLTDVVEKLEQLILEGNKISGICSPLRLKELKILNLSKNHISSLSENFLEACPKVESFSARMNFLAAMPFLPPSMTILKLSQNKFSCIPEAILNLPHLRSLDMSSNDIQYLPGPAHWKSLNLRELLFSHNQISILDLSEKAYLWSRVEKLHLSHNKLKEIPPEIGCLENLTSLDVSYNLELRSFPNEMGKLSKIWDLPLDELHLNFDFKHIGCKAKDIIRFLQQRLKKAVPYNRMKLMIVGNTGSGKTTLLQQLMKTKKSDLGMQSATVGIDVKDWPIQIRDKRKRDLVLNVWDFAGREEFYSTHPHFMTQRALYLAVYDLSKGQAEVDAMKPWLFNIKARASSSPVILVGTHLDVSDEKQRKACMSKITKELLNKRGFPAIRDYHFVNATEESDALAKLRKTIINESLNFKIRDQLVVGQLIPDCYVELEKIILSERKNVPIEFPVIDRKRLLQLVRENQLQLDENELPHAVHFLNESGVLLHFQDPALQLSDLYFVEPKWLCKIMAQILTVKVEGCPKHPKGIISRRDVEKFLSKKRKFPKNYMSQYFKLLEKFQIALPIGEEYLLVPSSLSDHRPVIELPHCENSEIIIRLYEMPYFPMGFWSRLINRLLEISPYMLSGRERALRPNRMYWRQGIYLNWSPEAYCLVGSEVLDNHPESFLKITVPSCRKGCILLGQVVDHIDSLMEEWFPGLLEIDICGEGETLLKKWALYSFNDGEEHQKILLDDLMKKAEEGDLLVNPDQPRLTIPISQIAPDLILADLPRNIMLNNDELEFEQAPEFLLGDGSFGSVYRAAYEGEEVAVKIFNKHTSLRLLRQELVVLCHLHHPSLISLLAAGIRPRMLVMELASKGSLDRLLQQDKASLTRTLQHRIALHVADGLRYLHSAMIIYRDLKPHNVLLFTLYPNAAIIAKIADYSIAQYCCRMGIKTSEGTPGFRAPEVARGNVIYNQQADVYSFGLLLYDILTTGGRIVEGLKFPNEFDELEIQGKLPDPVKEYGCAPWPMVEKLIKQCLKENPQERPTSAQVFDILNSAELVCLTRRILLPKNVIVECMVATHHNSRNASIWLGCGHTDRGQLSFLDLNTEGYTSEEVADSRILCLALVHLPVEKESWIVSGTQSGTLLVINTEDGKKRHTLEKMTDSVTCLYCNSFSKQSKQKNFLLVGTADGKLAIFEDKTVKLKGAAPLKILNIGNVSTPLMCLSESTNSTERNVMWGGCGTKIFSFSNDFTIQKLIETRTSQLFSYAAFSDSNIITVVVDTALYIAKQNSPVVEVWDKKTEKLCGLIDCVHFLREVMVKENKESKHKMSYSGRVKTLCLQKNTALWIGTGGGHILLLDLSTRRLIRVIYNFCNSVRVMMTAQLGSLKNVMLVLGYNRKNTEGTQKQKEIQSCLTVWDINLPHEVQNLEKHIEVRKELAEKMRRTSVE

Sequence of Dual specificity protein kinase CLK2 (P49760 whole entry, looked up, the tested form may be a part): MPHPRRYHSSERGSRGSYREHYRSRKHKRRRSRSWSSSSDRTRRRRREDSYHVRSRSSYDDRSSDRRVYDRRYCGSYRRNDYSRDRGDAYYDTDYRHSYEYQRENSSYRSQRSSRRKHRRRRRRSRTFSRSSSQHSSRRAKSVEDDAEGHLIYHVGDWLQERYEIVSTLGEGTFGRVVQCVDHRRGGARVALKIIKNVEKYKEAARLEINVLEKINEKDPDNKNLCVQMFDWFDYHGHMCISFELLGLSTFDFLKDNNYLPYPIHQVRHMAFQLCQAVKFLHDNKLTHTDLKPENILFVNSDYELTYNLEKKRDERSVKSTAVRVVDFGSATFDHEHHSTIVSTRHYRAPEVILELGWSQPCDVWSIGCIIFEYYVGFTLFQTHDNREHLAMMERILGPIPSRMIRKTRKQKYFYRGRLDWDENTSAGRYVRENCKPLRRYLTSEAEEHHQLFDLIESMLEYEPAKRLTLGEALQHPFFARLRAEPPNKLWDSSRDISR

C[C@@H](Oc1cc(C(=O)N(C)C)ccc1Nc1nc(O[C@H]2CC[C@@](C)(O)CC2)c2c(Cl)c[nH]c2n1)C(F)(F)F
inhibition [1]: > 80%
bioavailability [2]: 60%
IC50 [3]: 11 nM
inhibition [4]: > 80%
IC50 [5]: 0.001 nM
